These results are taken from ChEMBL document CHEMBL1143593, “In vitro metabolism of phenoxypropoxybiguanide analogues in human liver microsomes to potent antimalarial dihydrotriazines” (J Med Chem, 2005).

In brackets after ≈: the same amount, converted by molar mass.

For data set [1], the system named is Plasmodium falciparum. Put plainly: In vitro antimalarial activity for DHFR mutant, chloroquine and pyrimethamine-resistant Plasmodium falciparum W2.
Data set [2] concerns Plasmodium falciparum. Nature of the data set: In vitro antimalarial activity for DHFR wild-type, chloroquine and pyrimethamine-sensitive Plasmodium falciparum D6. It counts as functional, organism-based. An outline of the steps:
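[3H]-hypoxanthine incorporation assay in folate-free medium. Two-fold dilutions; range 5000 (or 2500) ng/mL to 5 pg/mL for parent biguanides, 5 ng/mL to 5 fg/mL for dihydrotriazine metabolites. DMSO ≤0.002%. 37 °C under 90% N2/5% CO2/5% O2; label added at 48 h, harvest at 72 h, scintillation counting. Triplicate on three occasions; IC50 by sigmoid nonlinear regression versus drug-free controls.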

Data set [3] can be described thus: Maximum velocity against human liver microsomes; (n=6). The data set is classed as ADME, Microsome. Put shortly:
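Pooled human liver microsomes, 1 mg/mL, in NADPH regenerating buffer (1.25 mM βNADP+, 3.3 mM glucose-6-phosphate, 3.3 mM MgCl2). Mix preincubated 5 min at 37 °C, then started with glucose-6-phosphate dehydrogenase (1 unit/mL final). Substrate at 25–500 µM, 90 min at 37 °C. Stopped with ice-cold acetonitrile containing internal standard. Dihydrotriazine metabolite quantified by LC-MS/MS against synthetic standard curves. Vmax from Michaelis–Menten nonlinear fit using only ≤200 µM data, n=6.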

As for `CC(C)NC(=N)NC(=N)NOCCCOc1cc(Cl)c(Cl)cc1Cl`, the IC50 in data set [1] turned out to be 3790 ng/mL (≈ 9540 nM); in data set [2], 877 ng/mL (≈ 2210 nM). Further, in data set [3], the maximal velocity (Vmax) is 11.6 nmol/min/mg.

On to `CC1(C)N=C(N)N=C(N)N1OCCCOc1cc(Cl)c(Cl)cc1Cl`, for which the IC50 in data set [1] is 0.016 ng/mL (≈ 0.0405 nM); in data set [2], 0.02 ng/mL (≈ 0.0507 nM).

For the compound `CC1(C)N=C(N)N=C(N)N1OCCCOc1ccc(OC(F)(F)F)cc1Cl`, the IC50 is 0.031 ng/mL (≈ 0.0756 nM) in data set [1] and 0.01 ng/mL (≈ 0.0244 nM) in data set [2].

Regarding `CC(C)NC(=N)NC(=N)NOCCCOc1ccc(OC(F)(F)F)cc1`, the values for the IC50 in data set [1] and in data set [2] were > 5000 ng/mL and > 2500 ng/mL, respectively. In addition, the Vmax in data set [3] turned out to be 13.5 nmol/min/mg.

Turning to `N=C(NOCCCOc1ccc(OC(F)(F)F)cc1)NC(=N)NC1CC1`, the results for the IC50 in data set [1] and in data set [2] were > 5000 ng/mL and > 2500 ng/mL, respectively.

For the compound `CC(C)/N=C(N)/N=C(/N)NOCCCOc1ccc(OCC(F)(F)F)cc1`, the IC50 in data set [1] is > 5000 ng/mL; in data set [2], > 2500 ng/mL. Further, the maximum rate (Vmax) in data set [3] came out at 18.7 nmol/min/mg.

In the case of `CC(C)/N=C(N)/N=C(/N)NOCCCOc1ccc(C(F)(F)F)cc1Cl`, the values for the IC50 in data set [1] and in data set [2] were > 5000 ng/mL and 2230 ng/mL (≈ 5640 nM), respectively. The Vmax in data set [3] turned out to be 15.4 nmol/min/mg.

In the case of `CC1(C)N=C(N)N=C(N)N1OCCCOc1ccc(Cl)c(Cl)c1`, the IC50 in data set [1] was 0.028 ng/mL (≈ 0.0777 nM); in data set [2] it was 0.009 ng/mL (≈ 0.025 nM).

In the case of `CC1(C)N=C(N)N=C(N)N1OCCCOc1ccc(OC(F)(F)F)cc1`, the IC50 in data set [1] worked out at 0.052 ng/mL (≈ 0.139 nM); in data set [2] it was 0.01 ng/mL (≈ 0.0266 nM).

As for `CC1(C)N=C(N)N=C(N)N1OCCCOc1ccc(C(F)(F)F)cc1`, the IC50 amounted to 0.063 ng/mL (≈ 0.175 nM) in data set [1] and 0.01 ng/mL (≈ 0.0278 nM) in data set [2].

As to `CC1(C)N=C(N)N=C(N)N1OCCCOc1ccc(OCC(F)(F)F)cc1Cl`, the IC50 in data set [1] was found to be 0.081 ng/mL (≈ 0.191 nM); in data set [2], 0.022 ng/mL (≈ 0.0519 nM).

For the compound `CC(C)/N=C(N)/N=C(/N)NOCCCOc1ccc(C(F)(F)F)cc1`, the IC50 in data set [1] is > 5000 ng/mL; in data set [2], > 2500 ng/mL. In data set [3], the Vmax is 10.8 nmol/min/mg.

In the case of `CC(C)/N=C(N)/N=C(/N)NOCCCOc1ccccc1OC(F)(F)F`, the IC50 was > 5000 ng/mL in data set [1] and > 2500 ng/mL in data set [2]. Also, the Vmax in data set [3] is listed as 13.3 nmol/min/mg.

Turning to `CC1(C)N=C(N)N=C(N)N1OCCCOc1ccccc1OC(F)(F)F`, the IC50 in data set [1] came to 0.053 ng/mL (≈ 0.141 nM); in data set [2] it was 0.022 ng/mL (≈ 0.0586 nM).

Turning to `CC(C)NC(=N)NC(=N)NOCCCOc1ccc(Cl)c(Cl)c1`, the concentration for half-maximal inhibition (IC50) was found to be 2550 ng/mL (≈ 7040 nM) in data set [1] and 845 ng/mL (≈ 2330 nM) in data set [2]. The Vmax in data set [3] stood at 27.7 nmol/min/mg.

As for `CC1(C)N=C(N)N=C(N)N1c1ccc(Cl)cc1` [CYCLOGUANIL], the IC50 was > 2.5 ng/mL in data set [1] and 0.328 ng/mL (≈ 1.3 nM) in data set [2].

`[H]/N=C(\N/C(=N/[H])Nc1ccc(Cl)cc1)NC(C)C` [PROGUANIL]: the IC50 in data set [1] and in data set [2] was > 5000 ng/mL in each case. Besides, the Vmax in data set [3] is reported as 19.6 nmol/min/mg.

As to `CCc1nc(N)nc(N)c1-c1ccc(Cl)cc1` [PYRIMETHAMINE], the figures for the concentration for half-maximal inhibition (IC50) in data set [1] and in data set [2] were 130 ng/mL (≈ 523 nM) and 1.2 ng/mL (≈ 4.82 nM), respectively.
